We go through 18 compounds from ChEMBL document CHEMBL1122766, “Synthesis and antitumor evaluation of some nitrosourea and nitrogen mustard amino acid derivatives” (J Med Chem, 1984).

Series [1] is filed under the species Mus musculus. In words: Dose range for antitumor activity against leukemia L1210 in mice. It is filed as functional. The method, boiled down:
(§1)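 Adult F1 (DBA/2 × C57Bl/6) mice inoculated ip with 10^5 L1210 cells on day 0, 8–10 mice per dose. Compound in olive oil (2–150 mg/kg) given day 1, repeated days 5 and 9 only in mice without toxicity. Daily mortality with autopsy. T/C × 100 from median survival; active if >125 and significant by Wilcoxon W test. Acute LD50 determined graphically.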

For series [2], the species on record is Mus musculus. In words: Optimum dose for antitumor activity against leukemia L1210 in mice. The class given is functional. Summed up: as §1
The nature of series [3]: Median lethal dose in L1210 (murine luekemia) inoculated mice. The class given is toxicity, organism-based. The conditions noted are these: mouse, in vivo. Summed up:
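Adult F1 (DBA/2 × C57Bl/6) mice inoculated ip with 10^5 L1210 cells on day 0; 8–10 mice per dose; compound in olive oil (2–150 mg/kg) on day 1, repeated days 5 and 9 only in mice without toxicity signs. Daily mortality, autopsy to separate leukemic from toxic deaths; acute LD50 determined graphically (98% confidence limits).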

Series [4] is described as follows: Therapeutic index in L1210 (murine leukemia) inoculated mice. The conditions noted are these: mouse; read-out: TI.
Series [5] is filed under the species Mus musculus. In words: The oncostatic index (T=median survival time in the treated group of mice, C=median survival time in the control group X 100) was calculated. It is filed as functional. The method, boiled down:
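Mice (adult F1 DBA/2 × C57Bl/6) given 10^5 L1210 cells ip on day 0; 8–10 per dose group; olive-oil doses 2–150 mg/kg on day 1, repeated days 5 and 9 in non-toxic mice. T/C × 100 from median survival times, treated vs control. Active if >125 and significant by Wilcoxon W test; ∞ means >50% of group cured.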

Broadly, the LD50 is the dose at which mortality reaches 50%. A lower LD50 goes with a more toxic substance. As to `NC(=O)CC(NC(=O)N(CCCl)N=O)C(=O)NCCCl` (stereo unspecified), the Dose in the series listed under Mus musculus [1] is 30 mg/kg. In addition, the OD in the series filed under Mus musculus [2] was 20 mg/kg. In series [3], this compound yielded an LD50 of 35 mg/kg. Moreover, in series [4], the selectivity ratio stood at 1.75.

With `O=NN(CCCl)C(=O)NC(Cc1ccccc1)C(=O)NCCCl` (stereo unspecified), the Dose in the series listed under Mus musculus [1] stood at 60 mg/kg. For the same compound, the OD in the series listed under Mus musculus [2] came to 50 mg/kg. The LD50 in series [3] is 80 mg/kg. Also, the selectivity ratio in series [4] stood at 1.6.

`O=NN(CCCl)C(=O)NCC(=O)NCCCl`: in the series filed under Mus musculus [1], the Dose worked out at 20 mg/kg. Further, the OD in the series filed under Mus musculus [2] was found to be 12 mg/kg. The same compound showed an LD50 in series [3] of 25 mg/kg. In addition, the selectivity ratio in series [4] is 2.

Compound `O=NN(CCCl)CCSSCCN(CCCl)N=O` came in with a Dose in the series filed under Mus musculus [1] of 50 mg/kg. In the series listed under Mus musculus [2], this compound yielded an OD of 30 mg/kg. In series [3], this compound gave an LD50 of 75 mg/kg. The selectivity ratio in series [4] came to 2.5.

Regarding `O=NN(CCCl)C(=O)NC1CCCCC1` [LOMUSTINE], the Dose in the series listed under Mus musculus [1] came out at 10 mg/kg. The compound also came in with an LD50 in series [3] of 30 mg/kg.

In turn, `CN(CC(=O)NCCCl)C(=O)N(CCCl)N=O` gave a Dose in the series filed under Mus musculus [1] of 280 mg/kg. The compound also returned an OD in the series listed under Mus musculus [2] of 200 mg/kg. The LD50 in series [3] was 400 mg/kg. For the same compound, the selectivity ratio in series [4] came to 2.

A word on the T/C: it is the result in the treated group divided by that in the control group, in per cent. For the compound `O=NN(CCCl)C(=O)N1CCCC1C(=O)NCCCl` (stereo unspecified), the Dose in the series filed under Mus musculus [1] worked out at 35 mg/kg. Further, in series [3], the LD50 is 80 mg/kg. Also, the T/C in the series filed under Mus musculus [5] was 194%.

Regarding `O=NN(CCCl)C(=O)N[C@H]1C(O)O[C@H](CO)[C@@H](O)[C@@H]1O` (stereo partly specified) [CHLOROZOTOCIN], in the series listed under Mus musculus [1], the Dose was determined as 25 mg/kg. Further, in the series filed under Mus musculus [2], the OD was found to be 15 mg/kg. The LD50 in series [3] came out at 35 mg/kg. In series [4], the selectivity ratio stood at 2.5.

Compound `O=NN(CCCl)C(=O)NC(Cc1ccc(O)cc1)C(=O)NCCCl` (stereo unspecified) came in with a Dose in the series filed under Mus musculus [1] of 25 mg/kg. The LD50 in series [3] was found to be 40 mg/kg. Also, the T/C in the series listed under Mus musculus [5] is 211%.

Consider `O=NN(CCCl)C(=O)NCCCC(=O)NCCCl`, for which, in the series filed under Mus musculus [1], the Dose came out at 50 mg/kg. The OD in the series filed under Mus musculus [2] came to 35 mg/kg. For the same compound, the selectivity ratio in series [4] was found to be 3.6.

`CC(NC(=O)N(CCCl)N=O)C(=O)NCCCl` (stereo unspecified) had a Dose in the series listed under Mus musculus [1] of 30 mg/kg. The compound also came in with an OD in the series filed under Mus musculus [2] of 20 mg/kg. Also, the LD50 in series [3] was determined as 35 mg/kg. Also, the selectivity ratio in series [4] was determined as 1.75.

`CC(O)C(NC(=O)N(CCCl)N=O)C(=O)NCCCl` (stereo unspecified) came in with a Dose in the series listed under Mus musculus [1] of 20 mg/kg. In addition, in the series listed under Mus musculus [2], the OD was 15 mg/kg. The 50% lethal dose (LD50) in series [3] came to 25 mg/kg. The selectivity ratio in series [4] is 1.6.

`CCC(C)C(NC(=O)N(CCCl)N=O)C(=O)NCCCl` (stereo unspecified) yielded a Dose in the series listed under Mus musculus [1] of 75 mg/kg. Besides, in the series filed under Mus musculus [2], the OD amounted to 50 mg/kg. The LD50 in series [3] is 130 mg/kg. Also, the selectivity ratio in series [4] is 2.6.

Compound `CC1(C)O[C@@H]2[C@H](O1)[C@@H](COC(=O)c1ccc([N+](=O)[O-])cc1)O[C@H]2NC(=O)N(CCCl)N=O` yielded a Dose in the series filed under Mus musculus [1] of 30 mg/kg. The same compound had an OD in the series filed under Mus musculus [2] of 20 mg/kg. This compound displayed an LD50 in series [3] of 90 mg/kg. Besides, the selectivity ratio in series [4] is 4.5.

Turning to `CC(C)CC(NC(=O)N(CCCl)N=O)C(=O)NCCCl` (stereo unspecified), the Dose in the series listed under Mus musculus [1] stood at 50 mg/kg. In the series listed under Mus musculus [2], this compound returned an OD of 35 mg/kg. This compound also had an LD50 in series [3] of 64 mg/kg. Moreover, the selectivity ratio in series [4] came to 1.8.

Compound `O=NN(CCCl)C(=O)NCCC(=O)NCCCl` came in with a Dose in the series filed under Mus musculus [1] of 50 mg/kg. In the series listed under Mus musculus [2], the OD stood at 35 mg/kg. Also, the selectivity ratio in series [4] worked out at 2.9.

In the case of `O=NN(CCCl)C(=O)NC(Cc1c[nH]c2ccccc12)C(=O)NCCCl` (stereo unspecified), the Dose in the series filed under Mus musculus [1] was determined as 35 mg/kg. Further, the OD in the series filed under Mus musculus [2] turned out to be 27 mg/kg. The same compound had an LD50 in series [3] of 65 mg/kg. In addition, the selectivity ratio in series [4] was found to be 2.4.

In turn, `CSCCC(NC(=O)N(CCCl)N=O)C(=O)NCCCl` (stereo unspecified) returned a Dose in the series filed under Mus musculus [1] of 30 mg/kg. Also, the OD in the series filed under Mus musculus [2] was determined as 20 mg/kg. In addition, the LD50 in series [3] was determined as 32 mg/kg. Also, the selectivity ratio in series [4] was determined as 1.6.
